Measured values: publication PMC7012720 (Journal of inorganic biochemistry, 2019)
Where “and” joins values, the source holds several entries; their conditions need not be identical. Identical values can stand only once. Like-named read-outs stand apart in the source and are kept apart here.

What was measured:
Log = format: physicochemical; settings: for Estimated Log(Do/w) of protonation state: best fit of Figures 2–4, error +/− 0.2
Procedure, shortened: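 Modified shake-flask method in the dark, using 0.1 M acetate (pH 4.00–5.25) or 0.1 M phosphate (pH 5.8–8.0) buffer. Octanol and buffer were mutually pre-saturated for 24 h. Test compound (200 μM) in buffer-saturated octanol was stirred 1:1 with octanol-saturated buffer for 24 h at ambient temperature. The filtered aqueous phase was quantified by UV-Vis. logD = log([Ru]org/[Ru]aq), quadruplicate mean. Per-species values were fitted from pKa-based fractions.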

[1] = Mole fractions of protonation states calculated from pKa values; format: physicochemical
[2] = standard deviation in parenthesis; cited from earlier work
MDA-MD-231 (breast CSC) = settings: cited from earlier work
MCF7 (breast cancer) = settings: cited from earlier work
MCF10A (normal) = settings: cited from earlier work
HeLa (cervical cancer) = settings: cited from earlier work
[3] = read-out: IC50 light, irradiation for one hour with blue light (450 nm)

Substance: [(bipy)2Ru(6,6’-dhbp)]^2+ [Compound 1A]
- Estimated Log(Do/w) of protonation state (Log; Acidic Form (XA)): −0.1
- Estimated Log(Do/w) of protonation state (Log; Basic Form (XB)): 1.6
- Estimated Log(Do/w) of protonation state (Log; Monoprotic Acid): 0.9
- Increase of Log(Do/w) from acidic form (XA) to basic form (XB) (Log; orders of magnitude / log units, listed as 1): ~ 1.7 and 1.7
- Log(Do/w) (Log; pH 4.00, 0.1M Acetate Buffer): 0.04(3)
- Log(Do/w) (Log; pH 5.00, 0.1M Acetate Buffer): 0.11(2)
- Log(Do/w) (Log; pH 6.00, 0.1M Phosphate Buffer): 0.57(2)
- Log(Do/w) (Log; pH 6.60, 0.1M Phosphate Buffer): 1.10(2)
- Log(Do/w) (Log; pH 7.00, 0.1M Phosphate Buffer): 1.18(1)
- Log(Do/w) (Log; pH 7.40, 0.1M Phosphate Buffer): 1.36(1)
- Log(Do/w) (Log; pH 8.00, 0.1M Phosphate Buffer): 1.39(2)
- Proportion of monoprotic species ([1]; pH 6.0 to 6.6): 80–83%
- Mole fraction of acidic form (XA) ([1]; pH 7.4): ~0.003
- Mole fraction of monoprotic species ([1]; pH 7.4): ~0.42
- pKa1 [2]: 5.26
- pKa2 [2]: 7.27
- pKa avg [2]: 6.3
- PI (phototoxicity index, IC50 dark / IC50 light) (MDA-MD-231 (breast CSC); MDA-MD-231): 3.5
- IC50 (MDA-MD-231 (breast CSC); read-out: IC50 dark, MDA-MD-231, dark): 1010 µM
- IC50 (MDA-MD-231 (breast CSC); read-out: IC50 light, MDA-MD-231, irradiation for one hour with blue light (450 nm)): 290 µM
- PI (phototoxicity index, IC50 dark / IC50 light) (MCF7 (breast cancer); MCF7): ~1
- IC50 (MCF7 (breast cancer); read-out: IC50 dark, MCF7, dark): > 500 µM
- IC50 (MCF7 (breast cancer); read-out: IC50 light, MCF7, irradiation for one hour with blue light (450 nm)): > 500 µM
- PI (phototoxicity index, IC50 dark / IC50 light) (MCF10A (normal)): >2.4
- IC50 (MCF10A (normal); read-out: IC50 dark, dark): > 500 µM
- IC50 (MCF10A (normal); [3]): 210 µM
- PI (phototoxicity index, IC50 dark / IC50 light) (HeLa (cervical cancer)): 0.73
- IC50 (HeLa (cervical cancer); read-out: IC50 dark, dark): 148 µM
- IC50 (HeLa (cervical cancer); [3]): 202 µM
